Source: ChEMBL document CHEMBL1139167, “Synthesis and evaluation of diverse thio avarol derivatives as potential UVB photoprotective candidates” (Bioorg Med Chem Lett, 2007)
Active and inactive are the calls of the source. The calls are words filed in the database; no cut-off is given here.

Legend:
[1] = Toxicity assessed as inhibition of cell viability of UVB irradiated human HaCaT cells at 5 uM administered 2 hrs before irradiation by MTT assay; type: cell-based; settings: read-out: Inhibition
Procedure, shortened: (§1)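 HaCaT cells in DMEM/10% FBS were pretreated with compounds in ethanol (final ≤0.1%) 2 h before a single 40–50 mJ/cm² UVB dose. Viability was read by MTT reduction to formazan 24 h after irradiation. Inhibition is expressed relative to maximal viability of drug-free samples, means ± SEM (n = 6).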

[2] = Toxicity assessed as inhibition of cell viability of UVB irradiated human HaCaT cells at 10 uM administered 2 hrs before irradiation by MTT assay; type: cell-based; settings: read-out: Inhibition; procedure, shortened: as §1
Neutrophil = experiment: Antioxidant activity assessed as inhibition of reactive oxygen species generation in TPA-stimulated human neutrophils
HaCaT [3] = experiment: Inhibition of NF-kappaB activation in UVB irradiated human HaCaT cells at 10 uM administered 2 hrs before irradiation by EMSA
HaCaT [4] = experiment: Inhibition of TNFalpha production in UVB irradiated human HaCaT cells at 10 uM administered 2 hrs before irradiation by fluoroimmunoassay; type: functional
Procedure, shortened: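 Confluent HaCaT cells (seeded at 2 × 10^5 cells/mL in DMEM/10% FBS) received compounds in ethanol (final ≤0.1%) 2 h before 40–50 mJ/cm² UVB. […] IC50 with 95% CI came from at least four concentrations.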

HaCaT [5] = experiment: Inhibition of TNFalpha production in UVB irradiated human HaCaT cells administered 2 hrs before irradiation by fluoroimmunoassay; type: functional, cell-based; settings: light or radiation study
Procedure, shortened: (§2)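 Confluent HaCaT cells (seeded at 2 × 10^5 cells/mL in DMEM/10% FBS) received compounds in ethanol (final ≤0.1%) 2 h before 40–50 mJ/cm² UVB.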

HaCaT [6] = experiment: Inhibition of TNFalpha production in UVB irradiated human HaCaT cells at 5 uM administered 2 hrs before irradiation by fluoroimmunoassay; type: functional; procedure, shortened: as §2

Structure (SMILES) | cytotoxicity at 2 h, 5 µM [1] | cytotoxicity at 2 h, 10 µM [2] | Activity (Neutrophil) | Activity (HaCaT [3]) | Inhibition (HaCaT [4]) | IC50 (HaCaT [5]) | Inhibition (HaCaT [6])
CC1=CCC[C@H]2[C@](C)(Cc3cc(O)cc(SCCO)c3O)[C@@H](C)CC[C@]12C | 20.6% | 22.5% |  |  |  |  | 
CC1=CCC[C@H]2[C@](C)(Cc3cc(O)c(Sc4ccccc4)cc3O)[C@@H](C)CC[C@]12C | 0% | 0% | Dose-dependent effect | Active | 74.3% | 4.2 µM | 53.6%
CC1=CCC[C@H]2[C@](C)(Cc3cc(O)cc(Sc4ccc(C)cc4)c3O)[C@@H](C)CC[C@]12C | 0% | 0% |  |  | 0% |  | 0%
CC1=CCC[C@H]2[C@](C)(Cc3cc(O)c(Sc4ccc(C)cc4)cc3O)[C@@H](C)CC[C@]12C | 0% | 0% |  |  | 0% |  | 0%
CC1=CCC[C@H]2[C@](C)(Cc3cc(O)c(SCC(=O)O)cc3O)[C@@H](C)CC[C@]12C | 12.4% | 13.3% |  |  |  |  | 
CC1=CCC[C@H]2[C@](C)(Cc3cc(O)c(Sc4ccccc4)c(Sc4ccccc4)c3O)[C@@H](C)CC[C@]12C | 0% | 0% |  |  | 0% |  | 0%
CC1=CCC[C@H]2[C@](C)(Cc3cc(O)cc(Sc4ccccc4)c3O)[C@@H](C)CC[C@]12C | 0% | 0% | Dose-dependent effect | Active | 92.7% | 3.7 µM | 55.4%
CC1=CCC[C@H]2[C@](C)(Cc3cc(O)c(SCC(O)CO)cc3O)[C@@H](C)CC[C@]12C (some centres undefined) | 12.6% | 18.6% |  |  |  |  | 
CC1=CCC[C@H]2[C@](C)(Cc3cc(O)c(SCCO)c(SCCO)c3O)[C@@H](C)CC[C@]12C | 18.1% | 28.5% |  |  |  |  | 
CC1=CCC[C@H]2[C@](C)(Cc3cc(O)cc(SCC(=O)O)c3O)[C@@H](C)CC[C@]12C | 18.3% | 28.5% |  |  |  |  | 
COc1cc2ccc(=O)oc2c(O)c1O [FRAXETIN] | 0% | 3.4% |  |  | 68.1% | 2.8 µM | 58.6%
CC1=CCC[C@H]2[C@](C)(Cc3cc(O)c(SCCO)cc3O)[C@@H](C)CC[C@]12C | 21.4% | 48.4% |  |  |  |  | 
CC1=CCC[C@H]2[C@](C)(Cc3cc(O)c(Sc4ccc(C)cc4)c(Sc4ccc(C)cc4)c3O)[C@@H](C)CC[C@]12C | 0% | 0% |  |  | 0% |  | 0%
CC1=CCC[C@H]2[C@](C)(Cc3cc(O)cc(SCC(O)CO)c3O)[C@@H](C)CC[C@]12C (some centres undefined) | 13.6% | 14% |  |  |  |  | 
